In ChEMBL document CHEMBL1123702, “Functionalized DL-amino acid derivatives. Potent new agents for the treatment of epilepsy” (J Med Chem, 1987):
Non-standard residues stand in square brackets, D forms with d. Residues, ends and D or L forms follow the SMILES beside them. ξ: configuration not given here. *: point of attachment. NHBn = c1ccc(CN*)cc1; ξA = CC(N)C(=O)O

How the values were obtained:
Mus musculus [1] = experiment: Anticonvulsant against s.c. Metrazol-induced convulsions after 30 min.; type: functional
Method in brief: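 Mice (male Carworth Farms No. 1) got ip doses of 30, 100 or 300 mg/kg (600 mg/kg for one agent), checked at 0.5 h. Pentylenetetrazole 85 mg/kg as a 0.5% solution was injected sc in the posterior midline, then the animal was watched for 30 min. Protection means no threshold seizure (clonic spasms lasting ≥5 s). Single animals per dose; scored 0–4 by dose level.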

Mus musculus [2] = species on record: Mus musculus; experiment: Anticonvulsant activity was determined by rotarod toxicity test (neurologic toxicity) at an interval of 0.5 h; type: organism-based; conditions: in vivo
Method in brief: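 Phase I screen in male Carworth Farms No. 1 mice, ip at 30, 100 and 300 mg/kg, read at 0.5 h. Four mice per dose on a 1-in. knurled rod at 6 rpm; neurotoxicity is failure to remain on it for 1 min. Scored 0–4: 0 = none at 600 mg/kg, then 1–4 = activity at 600, 300, 100 or 30 mg/kg.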

Mus musculus [3] = species on record: Mus musculus; experiment: Anticonvulsant against maximal electroshock induced convulsions after 30 min.; type: functional
Method in brief: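 Male Carworth Farms No. 1 mice, test agent given ip at 30, 100 and 300 mg/kg (one agent also at 600 mg/kg); read at 0.5 h. Electroshock via electrodes, with a drop of 0.9% saline in the eye first. Protection is abolition of the hind-limb tonic extension. One mouse per dose. Scored 0–4 by the lowest dose with noticeable activity.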

[4] = Protectivity index is the ratio of TD50 /MES ED50 from Phase-II evaluation; type: functional
Method in brief: (§1)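 MES protection: hind-limb tonic extension abolished; saline drop in eye before electrodes. sc Met: pentylenetetrazole 85 mg/kg as 0.5% solution sc in posterior midline, 30 min observation; protection: no clonic spasm episode of at least 5 s. Rotarod toxicity: falling off a 1-in. rod at 6 rpm within 1 min. PI = TD50/MES ED50.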

Mus musculus [5] = species on record: Mus musculus; experiment: Anticonvulsant activity was determined by maximum-induced convulsions electroshock seizure test (Phase II Pharmacological Evaluation); type: functional
Mus musculus [6] = experiment: Anticonvulsant activity was determined by subcutaneous Metrazol-induced convulsions seizure test (Phase II Pharmacological Evaluation); type: functional; conditions: sc; method in brief: as §1
Mus musculus [7] = experiment: Anticonvulsant activity was determined by subcutaneous picrotoxin test (CD97=3.15 mg/kg) (Phase V Pharmacological Evaluation); type: functional; conditions: sc
Mus musculus [8] = experiment: Anticonvulsant activity was determined by subcutaneous bicuculline test (CD97=2.70 mg/kg) (Phase V Pharmacological Evaluation); type: functional; conditions: sc
Mus musculus [9] = experiment: Anticonvulsant activity was determined by subcutaneous Metrazol-induced convulsions seizure test (Phase IV Pharmacological Evaluation); type: functional; conditions: sc
Method in brief: (§2)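 MES protection: hind-limb tonic extension abolished. sc Met: pentylenetetrazole 85 mg/kg as 0.5% solution sc, 30 min observation; protection: no threshold clonic seizure of 5 s or more. Toxicity: failing to stay 1 min on a 6 rpm rod. PI = TD50/MES ED50.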

Mus musculus [10] = species on record: Mus musculus; experiment: Anticonvulsant activity was determined by maximum-induced convulsions electroshock seizure test (Phase IV Pharmacological Evaluation); type: functional
Mus musculus [11] = experiment: Anticonvulsant activity was determined by subcutaneous Metrazol-induced convulsions (sc MET)(Phase V Pharmacological Evaluation); type: functional
Method in brief: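 Mice, normally eight per dose; Metrazol 85 mg/kg (CD97) as 0.5% solution sc in posterior midline. Animals isolated and observed 30 min; protection: no threshold seizure (a clonic spasm episode of at least 5 s).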

[12] = Neurologic toxicity activity was determined by rotarod toxicity test (Phase II Pharmacological Evaluation); type: organism-based; conditions: mouse, in vivo
[13] = Protectivity index is the ratio of TD50 /MES ED50 from Phase-IV evaluation; type: functional; method in brief: as §2
[14] = Neurologic toxicity activity was determined by rotarod toxicity test (Phase IV Pharmacological Evaluation); type: organism-based; conditions: mouse, in vivo
Mus musculus [15] = experiment: Anticonvulsant activity was determined by subcutaneous pentylenetetrazole seizure test (Phase IV Pharmacological Evaluation); type: functional; conditions: sc; method in brief: as §2
Mus musculus [16] = species on record: Mus musculus; experiment: Anticonvulsant activity was determined by maximum-induced convulsions electroshock seizure test (Phase III Pharmacological Evaluation); type: functional

| Structure (SMILES) | MET (Mus musculus [1]) | Toxicity (Mus musculus [2]) | MES (Mus musculus [3]) | also measured |
| --- | --- | --- | --- | --- |
| CC(=O)NCC(C)C(=O)NCc1ccccc1 (stereo unspecified) | 0 | 0 | 2 | – |
| CC(=O)NC(C)C(=O)NCc1cccc(F)c1 (stereo unspecified) | 0 | 0 | 3 | Protective Index [4]: > 6.46; ED50 (Mus musculus [5]): 77.4 mg/kg; ED50 (Mus musculus [6]): 142 mg/kg |
| CC(=O)NCC(=O)NCc1ccccc1 | 0 | 2 | 2 | – |
| CNC(=O)C(C)NC(C)=O (stereo unspecified) | 0 | 0 | 0 | – |
| CC(=O)NC(C(=O)NCc1ccccc1)(c1ccccc1)c1ccccc1 | 0 | 0 | 0 | – |
| CCCC(CCC)C(=O)O [VALPROIC ACID] | – | – | – | ED50 (Mus musculus [7]): 387 mg/kg; ED50 (Mus musculus [8]): 360 mg/kg; ED50 (Mus musculus [9]): 388 mg/kg; ED50 (Mus musculus [10]): 665 mg/kg; ED50 (Mus musculus [5]): 272 mg/kg; ED50 (Mus musculus [6]): 149 mg/kg; ED50 (Mus musculus [11]): 149 mg/kg |
| CC(=O)NC(C(=O)NCc1ccccc1)c1ccccc1 (stereo unspecified) | 0 | 2 | 4 | TD50 [12]: 96.9 mg/kg; Protective Index [13]: 5.17; ED50 (Mus musculus [10]): 46.7 mg/kg; Protective Index [4]: 4.77; ED50 (Mus musculus [5]): 20.3 mg/kg; TD50 [14]: 241 mg/kg |
| CC(=O)NC(C)C(=O)NCC(=O)NCc1ccccc1 (stereo unspecified) (Ac-[ξA]-Gly-NHBn) | 0 | 0 | 0 | – |
| CC(=O)NC(C)C(=O)NCc1ccccc1 (stereo unspecified) | 0 | 1 | 3 | ED50 (Mus musculus [15]): 266 mg/kg; ED50 (Mus musculus [7]): 134 mg/kg; ED50 (Mus musculus [8]): 205 mg/kg; Protective Index [13]: > 8.15; Protective Index [4]: 5.93; ED50 (Mus musculus [5]): 76.5 mg/kg; ED50 (Mus musculus [16]): 123 mg/kg |
| CC(=O)NC(C(=O)NCc1ccccc1)C(C)C (stereo unspecified) | 0 | 0 | 2 | – |
| CCC1(C)CC(=O)NC1=O (stereo unspecified) [ETHOSUXIMIDE] | – | – | – | ED50 (Mus musculus [7]): 243 mg/kg; TD50 [12]: 441 mg/kg; ED50 (Mus musculus [8]): 459 mg/kg; ED50 (Mus musculus [9]): 192 mg/kg; ED50 (Mus musculus [6]): 130 mg/kg; ED50 (Mus musculus [11]): 130 mg/kg; TD50 [14]: 879 mg/kg |
| CSCCC(NC(C)=O)C(=O)NCc1ccccc1 (stereo unspecified) | 0 | 0 | 2 | – |
| CC(=O)NCC(=O)NC(C)C(=O)NCc1ccccc1 (stereo unspecified) (Ac-Gly-[ξA]-NHBn) | 0 | 0 | 0 | – |
| CC(NC(=O)C(C)(C)C)C(=O)NCc1ccccc1 (stereo unspecified) | 2 | 0 | 2 | – |
| CC(=O)NC(Cc1ccccc1)C(=O)NCc1ccccc1 (stereo unspecified) | 0 | 0 | 0 | – |
| CC(=O)NCCC(=O)NCc1ccccc1 | 0 | 0 | 0 | – |
| COc1cccc(CNC(=O)C(C)NC(C)=O)c1 (stereo unspecified) | 0 | 0 | 2 | – |
| CC(C)C(=O)NC(C)C(=O)NCc1ccccc1 (stereo unspecified) | 0 | 0 | 0 | – |
| CC(=O)NC(C)C(=O)NC(c1ccccc1)c1ccccc1 (stereo unspecified) | 0 | 0 | 0 | – |
